Results published in ChEMBL document CHEMBL4673181, “An investigation of the antileishmanial properties of semi-synthetic saponins” (RSC Med Chem, 2020).

Legend:
Leishmania mexicana [1] = experiment: Antileishmanial activity against axenic amastigote stage of Leishmania mexicana (MNYC/BZ/62/M379) assessed as inhibition of parasite proliferation at 50 uM incubated for 24 hrs by alamar blue dye based fluorescence analysis; type: functional
Procedure, shortened: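 Primary single-point screen at 50 μM, in duplicate. Axenic L. mexicana amastigotes at 4x10⁵ mL⁻¹ incubated with compound 24 h at 33 °C in sealed plates, then alamarBlue for a further 24 h at the same temperature. Viability read by fluorescence at 560/600 nm against amphotericin B (50 μM) and DMSO controls.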

Leishmania mexicana [2] = experiment: Antileishmanial activity against axenic amastigote stage of Leishmania mexicana (MNYC/BZ/62/M379) assessed as induction of parasite killing incubated for 24 hrs by alamar blue dye based fluorescence analysis; type: functional; details: read-out: ED50 (the source's name)
Procedure, shortened: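 L. mexicana axenic amastigotes (from promastigotes by pH/temperature shift; Schneider's with 20% HIFBS) at 4x10⁵ mL⁻¹, exposed to three-fold dilutions from 50 μM to 0.21 μM for 24 h at 33 °C in sealed plates. alamarBlue then added for another 24 h, fluorescence read at 560/600 nm. Amphotericin B (50 μM) positive, DMSO negative control. Duplicates on four occasions, EC₅₀ fitted.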

SMILES	inhibition at 50 µM (Leishmania mexicana [1])	EC50 (Leishmania mexicana [2])
C#CCOC(=O)[C@]12CCC(C)(C)C[C@H]1C1=CC[C@@H]3[C@@]4(C)CC[C@H](O)[C@@](C)(CO)[C@@H]4CC[C@@]3(C)[C@]1(C)CC2	≥ 95%	15.1 µM
CC1(C)CC[C@]2(C(=O)OCc3ccc([N+](=O)[O-])cc3)CC[C@]3(C)C(=CC[C@@H]4[C@@]5(C)CC[C@H](O)[C@@](C)(CO)[C@@H]5CC[C@]43C)[C@@H]2C1	≥ 95%	36.2 µM
CC1(C)CC[C@]2(NC(=O)NCCCn3ccnc3)CC[C@]3(C)C(=CC[C@@H]4[C@@]5(C)CC[C@@H]6OC(C)(C)OC[C@@]6(C)[C@@H]5CC[C@]43C)[C@@H]2C1	≥ 95%	37.6 µM
CC1(C)CC[C@]2(NC(=O)NCc3cccnc3)CC[C@]3(C)C(=CC[C@@H]4[C@@]5(C)CC[C@@H]6OC(C)(C)OC[C@@]6(C)[C@@H]5CC[C@]43C)[C@@H]2C1	≥ 95%	17.5 µM
CC1(C)CC[C@]2(C(=O)O)CC[C@]3(C)C(=CC[C@@H]4[C@@]5(C)CC[C@@H]6O[C@H](C[C@H]7O[C@H](CO)[C@H](O)[C@H](O)[C@H]7O)OC[C@@]6(C)[C@@H]5CC[C@]43C)[C@@H]2C1	≥ 95%	21.7 µM
CN(C)CCCNC(=O)N[C@]12CCC(C)(C)C[C@H]1C1=CC[C@@H]3[C@@]4(C)CC[C@@H]5OC(C)(C)OC[C@@]5(C)[C@@H]4CC[C@@]3(C)[C@]1(C)CC2	≥ 95%	17.5 µM
C=CCOC(=O)[C@]12CCC(C)(C)C[C@H]1C1=CC[C@@H]3[C@@]4(C)CC[C@H](O)[C@@](C)(CO)[C@@H]4CC[C@@]3(C)[C@]1(C)CC2	≥ 95%	22.7 µM
CCCOC(=O)[C@]12CCC(C)(C)C[C@H]1C1=CC[C@@H]3[C@@]4(C)CC[C@H](O)[C@@](C)(CO)[C@@H]4CC[C@@]3(C)[C@]1(C)CC2	≥ 95%	43.6 µM
CC1(C)CC[C@]2(C(=O)O)CC[C@]3(C)C(=CC[C@@H]4[C@@]5(C)CC[C@@H]6OCOC[C@@]6(C)[C@@H]5CC[C@]43C)[C@@H]2C1	≥ 95%	14.9 µM
CC1(C)CC[C@]2(C(=O)OCC(=O)c3ccccc3)CC[C@]3(C)C(=CC[C@@H]4[C@@]5(C)CC[C@H](O)[C@@](C)(CO)[C@@H]5CC[C@]43C)[C@@H]2C1	≥ 95%	45.9 µM
CC1(C)CC[C@]2(C(=O)O)CC[C@]3(C)C(=CC[C@@H]4[C@@]5(C)CC[C@@H]6O[C@H]([C@H](O)[C@@H](O)[C@@H](O)CO)OC[C@@]6(C)[C@@H]5CC[C@]43C)[C@@H]2C1	≥ 95%	14.6 µM
CC1(C)CC[C@]2(NC(=O)N3CCCC3)CC[C@]3(C)C(=CC[C@@H]4[C@@]5(C)CC[C@H](O)[C@@](C)(CO)[C@@H]5CC[C@]43C)[C@@H]2C1	≥ 95%	15.3 µM
CN(C[C@H](O)[C@@H](O)[C@H](O)[C@H](O)CO)C(=O)N[C@]12CCC(C)(C)C[C@H]1C1=CC[C@@H]3[C@@]4(C)CC[C@@H]5OC(C)(C)OC[C@@]5(C)[C@@H]4CC[C@@]3(C)[C@]1(C)CC2	≥ 95%	19.9 µM
C[C@@H]1O[C@@H](C[C@@H]2OC[C@@]3(C)[C@@H]4CC[C@]5(C)[C@H](CC=C6[C@@H]7CC(C)(C)CC[C@]7(C(=O)O)CC[C@]65C)[C@@]4(C)CC[C@@H]3O2)[C@@H](O)[C@H](O)[C@@H]1O	≥ 95%	19.4 µM
CC1(C)CC[C@]2(C(=O)OCN3C(=O)c4ccccc4C3=O)CC[C@]3(C)C(=CC[C@@H]4[C@@]5(C)CC[C@H](O)[C@@](C)(CO)[C@@H]5CC[C@]43C)[C@@H]2C1	≥ 95%	17.8 µM
CCOCc1ccc(C2OC[C@@]3(C)[C@@H]4CC[C@]5(C)[C@H](CC=C6[C@@H]7CC(C)(C)CC[C@]7(C(=O)O)CC[C@]65C)[C@@]4(C)CC[C@@H]3O2)o1 (some centres not stated)	≥ 95%	19.2 µM

SMILES	inhibition at 50 µM (Leishmania mexicana [1])	EC50 (Leishmania mexicana [2])
CC1(C)CC[C@]2(NC(=O)N3CCCNCC3)CC[C@]3(C)C(=CC[C@@H]4[C@@]5(C)CC[C@@H]6OC(C)(C)OC[C@@]6(C)[C@@H]5CC[C@]43C)[C@@H]2C1	≥ 95%	> 50 µM
C[C@H](O)[C@H](O)[C@@H](O)[C@@H](O)[C@@H]1OC[C@@]2(C)[C@@H]3CC[C@]4(C)[C@H](CC=C5[C@@H]6CC(C)(C)CC[C@]6(C(=O)O)CC[C@]54C)[C@@]3(C)CC[C@@H]2O1	≥ 95%	21.2 µM
C[C@@H]1O[C@@H](C[C@@H]2OC[C@@]3(C)[C@@H]4CC[C@]5(C)[C@H](CC=C6[C@@H]7CC(C)(C)CC[C@]7(C(=O)O)CC[C@]65C)[C@@]4(C)CC[C@@H]3O2)[C@H](O)[C@H](O)[C@H]1O	≥ 95%	13.9 µM
C[C@H](O)[C@H](O)[C@@H](O)[C@@H](O)[C@@H]1OC[C@@]2(C)[C@@H]3CC[C@]4(C)[C@H](CC=C5[C@@H]6CC(C)(C)CC[C@]6(CO)CC[C@]54C)[C@@]3(C)CC[C@@H]2O1	≥ 95%	26.9 µM
CC(=O)N1CCN(C(=O)N[C@]23CCC(C)(C)C[C@H]2C2=CC[C@@H]4[C@@]5(C)CC[C@@H]6OC(C)(C)OC[C@@]6(C)[C@@H]5CC[C@@]4(C)[C@]2(C)CC3)CC1	≥ 95%	26.4 µM
COC(=O)[C@]12CCC(C)(C)C[C@H]1C1=CC[C@@H]3[C@@]4(C)CC[C@H](O)[C@@](C)(CO)[C@@H]4CC[C@@]3(C)[C@]1(C)CC2	≥ 95%	12 µM
CCOP(=O)(OCC)OC[C@@]1(C)[C@@H]2CC[C@]3(C)[C@H](CC=C4[C@@H]5CC(C)(C)CC[C@]5(NC(=O)N5CCOCC5)CC[C@]43C)[C@@]2(C)CC[C@@H]1O	≥ 95%	19.3 µM
CC(=O)OC[C@@]1(C)[C@@H]2CC[C@]3(C)[C@H](CC=C4[C@@H]5CC(C)(C)CC[C@]5(NC(=O)N5CCN(C)CC5)CC[C@]43C)[C@@]2(C)CC[C@@H]1O[C@@H]1OC[C@H](OC(C)=O)[C@H](OC(C)=O)[C@H]1O[C@@H]1O[C@@H](C)[C@H](OC(C)=O)[C@@H](OC(C)=O)[C@H]1OC(C)=O	≥ 95%	19.9 µM
CC1(C)CC[C@]2(NC(=O)N[C@H]3C(O)O[C@H](CO)[C@@H](O)[C@@H]3O)CC[C@]3(C)C(=CC[C@@H]4[C@@]5(C)CC[C@@H]6OC(C)(C)OC[C@@]6(C)[C@@H]5CC[C@]43C)[C@@H]2C1 (some centres not stated)	≥ 95%	> 50 µM
CC1(C)CC[C@]2(NC(=O)N3CCC[C@H]3CO)CC[C@]3(C)C(=CC[C@@H]4[C@@]5(C)CC[C@@H]6OC(C)(C)OC[C@@]6(C)[C@@H]5CC[C@]43C)[C@@H]2C1	≥ 95%	26.2 µM
COC(=O)[C@H](Cc1c[nH]cn1)NC(=O)N[C@]12CCC(C)(C)C[C@H]1C1=CC[C@@H]3[C@@]4(C)CC[C@@H]5OC(C)(C)OC[C@@]5(C)[C@@H]4CC[C@@]3(C)[C@]1(C)CC2	≥ 95%	20.9 µM
CC1(C)CC[C@]2(NC(=O)N3CCC[C@H]3C(=O)NCCCn3ccnc3)CC[C@]3(C)C(=CC[C@@H]4[C@@]5(C)CC[C@@H]6OC(C)(C)OC[C@@]6(C)[C@@H]5CC[C@]43C)[C@@H]2C1	≥ 95%	20.2 µM
CN1CCN(C(=O)[C@@H]2CCCN2C(=O)N[C@]23CCC(C)(C)C[C@H]2C2=CC[C@@H]4[C@@]5(C)CC[C@@H]6OC(C)(C)OC[C@@]6(C)[C@@H]5CC[C@@]4(C)[C@]2(C)CC3)CC1	≥ 95%	32.4 µM
C[C@@H]1O[C@@H](O[C@H]2[C@H](O[C@H]3CC[C@@]4(C)[C@@H](CC[C@]5(C)[C@@H]4CC=C4[C@@H]6CC(C)(C)CC[C@]6(C(=O)O)CC[C@]45C)[C@]3(C)CO)OC[C@H](O)[C@@H]2O)[C@H](O)[C@H](O)[C@H]1O [ALPHA-HEDERIN]	≥ 95%	19.6 µM
CC1(C)CC[C@]2(C(=O)O)CC[C@]3(C)C(=CC[C@@H]4[C@@]5(C)CC[C@H](O[C@@H]6O[C@H](CO)[C@@H](O)[C@H](O)[C@H]6O)[C@@](C)(CO)[C@@H]5CC[C@]43C)[C@@H]2C1 [Hederagenin-3-O-beta-D-glucopyranoside]	≥ 95%	> 50 µM
